From the RNAGym collection of RNA variant scans (doi:10.1126/science.aae0568)
This sample holds only a part of the variants without activity.

B1: tRNA (parent)
chain: GUUCCGUUGGCGUAAUGGUAACGCGUCUCCCUCCUAAGGAGAAGACUGCGGGUUCGAGUCCCGUACGGAACG

Variants of: B1
Assay: yeast fitness relative to wild type (ratio to wild type); higher = fitter; tRNA-Arg(CCU), competitive growth, 37 C, YPD
Outline: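 Start and end populations of a pooled competition were compared by 100-nucleotide paired-end sequencing of gene amplicons. The Saccharomyces cerevisiae strains carried tRNA-Arg(CCU) gene variants at the native genomic locus, synthesised with a 3% per-site mutation rate at 69 sites, and competed in YPD at 37°C for 24 hours in six parallel replicates. Darwinian fitness relative to wild type was based on the change in genotype frequencies. Genotypes required ≥ 100 starting reads, and estimates < 0.5 were set to 0.5.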

Point of comparison: G38A A45G G52A C61G, yeast fitness 0.679. Against it:
- U8C A14G C27U U32A — lower, ≤ 0.5
- C11A A20U C29U C33G C62A A70U — lower, ≤ 0.5
- A37U G44A G67U A70G — lower, ≤ 0.5
- A20G G58U — higher, 0.781
- A42G G67A — higher, 0.747
- C62G G63C A65U — lower, ≤ 0.5
- U7A A40U G67A — lower, ≤ 0.5
- G52A C66U — higher, 0.706
- U8G G17A C24G C66U — lower, ≤ 0.5
- G23A U28A C30U A40C G52C G67A — lower, ≤ 0.5
- C29U A45G — higher, 0.98
- C33U A45C U64G — lower, ≤ 0.5
- A14U A43C C46U — lower, ≤ 0.5
- U8A G12C G17A C29U G38A G44C G50A — lower, ≤ 0.5
- A14C U47A — higher, 0.701
- U26A C60G — higher, 0.691
- C11A U19C C31U U53A — lower, ≤ 0.5
- A21U C34G G39A C55U C61G — lower, ≤ 0.5
- G6A G9C C29U C55G — lower, ≤ 0.5
- C29U C60U — higher, 0.758
- C34G G50C C55G — lower, 0.59
- C34A U64A — higher, 0.783
- U2A C5G A14G C30G C46U — lower, ≤ 0.5
- C31G G48A U59C — higher, 0.793
- G12A A43U A45C A57G C60U G68C — lower, ≤ 0.5
- A15U C22U G44C A65G — lower, ≤ 0.5
- G38C G58C A69U — higher, 0.714
- U2C A45U C46G G58C U59C A65G C66G — lower, 0.628
- A43U C61G C62U G68A A69C — lower, ≤ 0.5
- C27G U28C G52A C60G G68U A69C — lower, ≤ 0.5
- C11A G12C — lower, 0.612
- C24G U26C U32A A36C C49G G51C C66U G68A — lower, ≤ 0.5
- G25C C60A G67C — lower, ≤ 0.5
- U19C — higher, 0.972
- G18C A21G C66A — lower, ≤ 0.5
- C24U C34U C46A — lower, ≤ 0.5
- G18C C60G A70C — lower, ≤ 0.5
- U28G G39C C55G — lower, ≤ 0.5
- A15U A43U G48A G68C — lower, ≤ 0.5
- C4A C31G A45G G50C G63A — lower, ≤ 0.5
- C24A A43G A65C — lower, ≤ 0.5
- C5U C55U G56C — higher, 0.746
- C27A G41C A43C A69U — lower, ≤ 0.5
- A21G G41C — higher, 0.997
- U2G C11G C62U — lower, 0.609
- C29G U54A — lower, ≤ 0.5
- C5U U32C C49U A57C — lower, ≤ 0.5
- G23U C24G C62A — lower, ≤ 0.5
- G39A U59C — higher, 0.956
- C5U C27U A37C C60A C66U — lower, ≤ 0.5
- A20C C22U C29G G41C C49G U53A — lower, ≤ 0.5
- U7C G18A C31A U59A — lower, ≤ 0.5
- U53A C61A — lower, 0.509
- C24G G38A — lower, 0.519
- G10A U32G C34A — lower, ≤ 0.5
- A14G A15G G56A — lower, 0.567
- C29A C30U G58A — lower, ≤ 0.5
- A37U C60U — lower, 0.519
- U7C G48C A70C — lower, 0.6
- G10C G44A A70C — lower, ≤ 0.5
- G41C C55G C66G — lower, ≤ 0.5
- C31G A42U C66U — higher, 0.767
- C29U C30A A45C — lower, 0.563
- A20G U53A — higher, 0.692
- U2G C5A G12A C55G — lower, ≤ 0.5
- A21G G58C A65U — higher, 1.18
- A15U C22A A43G G51C — lower, ≤ 0.5
- C11G U32A — lower, ≤ 0.5
- C4G G23C C60G — lower, ≤ 0.5
- C34G G50C A69U — lower, ≤ 0.5
- C5A A15C G67U — lower, 0.526
- C4A A15C A20C — lower, ≤ 0.5
- U64C A65G — higher, 0.86
- A20G C34U G38A A43G — lower, ≤ 0.5
- U32C C60A — lower, 0.645
- G10U G17A C29G C55G C60U — lower, ≤ 0.5
- U32C G63A — higher, 0.832
- U3G A45C U54C A69U — higher, 0.793
- A36U A37G A40C — lower, ≤ 0.5
- U19C C22A U32A A37U A45C — lower, 0.505
- G12A U13C C22A U26C U47A U54G — lower, ≤ 0.5
- C5U G38C A42C G63A — lower, ≤ 0.5
- C33U A57U U59C — lower, 0.601
- A20U C49G U54C — lower, ≤ 0.5
- C4A U32C G68C — higher, 0.867
- C29G C49G G50C A69U A70C — lower, ≤ 0.5
- C4U U16A A20G — lower, 0.665
- C30G C33U G58A — lower, ≤ 0.5
- C4G C55U — higher, 0.748
- G23A G39C C49A — lower, ≤ 0.5
- G38C A69C — higher, 0.722
- C31G G67U A69C — lower, 0.526
- G17C U19A C24G U26A C34U A69U — lower, ≤ 0.5
- G18A C24U — lower, 0.646
- A36G G63C — higher, 0.724
- G6C C11G G48C A57G U59A C60A — lower, ≤ 0.5
- G25A A43C — higher, 0.975
- G12A G51A A65G — lower, ≤ 0.5
- C5A A37C C55A G56C — lower, ≤ 0.5
- G39C G50A U59C — lower, ≤ 0.5
- C29U G63A A69U — lower, 0.641
- U54A C66U — higher, 0.729
- A20G A21C G39C G48C C62G — lower, ≤ 0.5
- C49A C66U — lower, 0.641
- C4U C5G C34U U54A G67U — lower, ≤ 0.5
- A21C C24U U32A A65C — lower, ≤ 0.5
- C4G A43U G51C — lower, ≤ 0.5
- G48A U64C — higher, 0.816
- C24G U26A A45C — lower, ≤ 0.5
- C11U C24G C33A A40C A65U — lower, 0.641
- C30U G38A C61U — higher, 0.692
- C34A C49A G51C — lower, 0.591
- U3G C5U U32C G41C C49U U59G — lower, ≤ 0.5
- C11G A40C C61U — lower, ≤ 0.5
- U28G C62U C66G — lower, 0.568
- C5G U59G — lower, 0.62
- C30U A37C G38A — lower, ≤ 0.5
- G44C U59A — lower, 0.581
- A20C C22U C34U U35G U47C A65C — lower, ≤ 0.5
- U32C C61U — higher, 0.987
- C4G C49U G52A C60G — lower, ≤ 0.5
- A20C C62A — higher, 0.831
- C27U G41C — higher, 0.898
- C4U G39C G48C C62G — lower, 0.549
- G6A G67A — higher, 0.872
- C22G A70C — higher, 0.963
- C4U G10C U35C G41A — lower, ≤ 0.5
- C4U G52A — higher, 0.727
- C27G G39A C61G C62G — lower, ≤ 0.5
- C5G U13C C22G C29G A45C — lower, ≤ 0.5
- A15C G56A A57C — lower, ≤ 0.5
- U8C G10A A40G A65G G67A — lower, ≤ 0.5
- C11G C22A — lower, 0.608
- G17A C60G G67A — lower, ≤ 0.5
- U19A G67A — higher, 0.866
- G58C G68A A70G — lower, ≤ 0.5
- C5G A21C C33U — lower, 0.535
- U3A C4A U16A C30G U53C G67A — lower, 0.604
- A42U A69U — higher, 1.02
- C5U C22G U28A C31G C55A G68C — lower, 0.542
- C5U U7C A40U G63C — lower, ≤ 0.5
- G10A A21G C22A C31A A40G C46G — lower, ≤ 0.5
- A15C A45G G68A — lower, ≤ 0.5
- C31A A43G G50A A57U — higher, 0.768
- U16G C24G A37U — lower, ≤ 0.5
- U19G C22G C34U — lower, 0.559
- C30U A37U G52A C61G — lower, ≤ 0.5
- G17A C22U A45G — lower, ≤ 0.5
- C11A A20U U32C G68C — lower, ≤ 0.5
- C24A C62U — higher, 0.724
- A20C G41C A42C G56A U64C A70U — lower, ≤ 0.5
- U28G A36U C46U C61U — lower, ≤ 0.5
- G18A A20U C60A — lower, ≤ 0.5
- U26A C30A C62U — lower, 0.585
- C24G C31U C61U — lower, ≤ 0.5
- U7G A21C A42U C66U — lower, ≤ 0.5
- C4U C31G C55U G68C — lower, ≤ 0.5
- U2C C27A A40G C61G — lower, ≤ 0.5
- U2A C5G U53A C66U — lower, ≤ 0.5
- U8A C31U G58A C61G C66U — lower, ≤ 0.5
- C60G A70G — lower, 0.58
- U3A A14C A37C — lower, ≤ 0.5
- C33A G52A A65U — lower, ≤ 0.5
- U7A A37G A40G A43G G52C U59G C66U A69U — lower, ≤ 0.5
- C4U G9A C33G — lower, 0.639
- G9C C27A — higher, 0.732
